Our source for the IC50 values is ChEMBL document CHEMBL1667736, “Tirucallane triterpenoids from Cornus walteri” (J Nat Prod, 2011).

What is called pIC50 is −log10 of the IC50, conventionally taken in molar units. Read a high pIC50 as a low IC50.

Common to all, as to format: functional, cell-based
Test [1] concerns A549. Put plainly: Cytotoxicity against human A549 cells by SRB assay. The essentials: (§1)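 Sulforhodamine B (SRB) cytotoxicity assay on cultured human cancer lines: A549 (non-small cell lung adenocarcinoma), SK-OV-3 (ovarian), SK-MEL-2 (skin melanoma), XF498 (CNS). Assays were run at the Korea Research Institute of Chemical Technology. Etoposide served as positive control. Potency is expressed as IC50 in µM.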
For orientation: In SRB staining, fixed cells bind dye roughly in proportion to their protein.

For test [2], the system named is SK-OV-3. Put plainly: Cytotoxicity against human SKOV3 cells by SRB assay. The method in brief:
as §1

In test [3] the test system is SK-MEL-2. Put plainly: Cytotoxicity against human SK-MEL-2 cells by SRB assay. The essentials:
as §1

Test [4] has as its system XF498. Put plainly: Cytotoxicity against human XF498 cells by SRB assay. The method in brief:
as §1

pIC50: −log10 of the molar value.

With `COC(C)(C)/C=C/C[C@H](C)[C@@H]1CC[C@]2(C)C3=CCC4C(C)(C)C(=O)CC[C@]4(C)[C@H]3CC[C@@]12C` (stereo partly drawn) [(-)-LEUCOPHYLLONE], the pIC50 in test [1] was 4.60; in test [2] it was 4.74; in test [3], 4.67; in test [4], 4.74.

`COC(C)(C)/C=C/C[C@H](C)[C@@H]1CC[C@]2(C)C3=CCC4C(C)(C)[C@@H](O)CC[C@]4(C)[C@H]3CC[C@@]12C` (stereo not given in full) [CORNUSALTERIN A]: the pIC50 is 4.65 in test [1], 4.90 in test [2], 4.92 in test [3] and 4.76 in test [4].

Regarding `COC(C)(C)/C=C/C[C@H](C)[C@@H]1CC[C@]2(C)[C@@H]3CCC4C(C)(C)C(=O)CC[C@]4(C)[C@H]3CC[C@@]12C` (stereo not given in full) [CORNUSALTERIN B], the pIC50 in test [1] was 4.54; in test [2], 4.72; in test [3], 4.74; in test [4], 4.54.

On to `COC(C)(C)/C=C/C[C@H](C)[C@@H]1CC[C@]2(C)[C@@H]3CCC4C(C)(C)[C@@H](O)CC[C@]4(C)[C@H]3CC[C@@]12C` (stereo not given in full) [CORNUSALTERIN C], for which the pIC50 in test [1] is 4.63; in test [2], 4.78; in test [3], 4.92; in test [4] it was 4.76.

For the compound `C=C(C)/C=C/C[C@H](C)[C@@H]1CC[C@]2(C)C3=CCC4C(C)(C)C(=O)CC[C@]4(C)[C@H]3CC[C@@]12C` (stereo not given in full) [CORNUSALTERIN D], the pIC50 in test [1] is 4.57; in test [2], 4.84; in test [3], 4.90; in test [4] it was 4.75.

On to `CC(C)CCC[C@H](C)[C@@H]1CC[C@]2(C)C3=CCC4C(C)(C)C(=O)C=C[C@]4(C)[C@H]3CC[C@@]12C` (stereo not given in full) [CORNUSALTERIN E], for which the pIC50 in test [1] is 4.74; in test [2] it was 4.85; in test [3], 4.90; in test [4], 4.88.

Take `CC(C)CCC[C@H](C)[C@@H]1CC[C@]2(C)C3=CCC4C(C)(C)C=CC(=O)[C@]4(C)[C@H]3CC[C@@]12C` (stereo not given in full) [CORNUSALTERIN F]: the pIC50 is 4.57 in test [1], 4.56 in test [2], 4.67 in test [3] and 4.61 in test [4].

As for `CO[C@@H](C=C(C)C)C[C@H](C)[C@@H]1CC[C@]2(C)C3=CCC4C(C)(C)C(=O)CC[C@]4(C)[C@H]3CC[C@@]12C` (stereo not given in full) [CORNUSALTERIN G], the pIC50 was 4.52 in test [1], 4.57 in test [2], 4.74 in test [3] and 4.69 in test [4].

`CO[C@H](C=C(C)C)C[C@H](C)[C@@H]1CC[C@]2(C)C3=CCC4C(C)(C)C(=O)CC[C@]4(C)[C@H]3CC[C@@]12C` (stereo not given in full) [CORNUSALTERIN H]: the pIC50 in test [1] is 4.54; in test [2], 4.67; in test [3], 4.75; in test [4], 4.73.

In the case of `CO[C@H](C=C(C)C)C[C@H](C)[C@@H]1CC[C@]2(C)C3=CCC4C(C)(C)C(=O)CC[C@]4(C)C3=CC[C@@]12C` (stereo not given in full) [CORNUSALTERIN I], the pIC50 in test [1] is 4.75; in test [2], 4.87; in test [3], 4.98; in test [4], 4.91.

For `CO[C@@H](C=C(C)C)C[C@H](C)[C@@H]1CC[C@]2(C)C3=CCC4C(C)(C)[C@@H](O)CC[C@]4(C)[C@H]3CC[C@@]12C` (stereo not given in full) [CORNUSALTERIN J], the negative-log IC50 (pIC50) is 4.60 in test [1], 4.75 in test [2], 4.91 in test [3] and 4.74 in test [4].

Regarding `CC(C)CCC[C@H](C)[C@@H]1CC[C@]2(C)[C@@H]3CC=C4C(C)(C)C(=O)C[C@@H](O)[C@]4(C)[C@H]3CC[C@@]12C` [CORNUSALTERIN K], the pIC50 in test [1] is 4.93; in test [2] it was 4.89; in test [3], 4.91; in test [4], 4.92.

`CC(C)=C[C@@H]1C[C@@H]([C@@H]2CC[C@]3(C)C4=CCC5C(C)(C)C(=O)CC[C@]5(C)[C@H]4CC[C@@]23C)CO1` (stereo not given in full) [CORNUSALTERIN L]: the pIC50 was 5.37 in test [1], 5.42 in test [2], 5.33 in test [3] and 5.24 in test [4].

`CC(C)=C[C@H]1C[C@@H]([C@@H]2CC[C@]3(C)C4=CCC5C(C)(C)C(=O)CC[C@]5(C)[C@H]4CC[C@@]23C)CO1` (stereo not given in full) [DEOXYFLINDISSONE]: the pIC50 is 5.40 in test [1], 5.44 in test [2], 5.22 in test [3] and 5.29 in test [4].

Take `COc1cc([C@@H]2c3cc4c(cc3[C@@H](O[C@@H]3O[C@@H]5CO[C@@H](C)O[C@H]5[C@H](O)[C@H]3O)[C@H]3COC(=O)[C@H]23)OCO4)cc(OC)c1O` [ETOPOSIDE]: the pIC50 in test [1] was 5.73; in test [2] it was 5.74; in test [3] it was 5.93; in test [4] it was 5.76.
